# Measurements taken from ChEMBL document CHEMBL1142971, “NO-donor COX-2 inhibitors. New nitrooxy-substituted 1,5-diarylimidazoles endowed with COX-2 inhibitory and vasodilator properties” (J Med Chem, 2007).
# pEC50, pIC50: −log10 of the molar value.
# Experiments:
# [1] = target: T1, Prostaglandin G/H synthase 2 (Homo sapiens, UniProt P35354)
# T1 sequence (P35354 whole entry): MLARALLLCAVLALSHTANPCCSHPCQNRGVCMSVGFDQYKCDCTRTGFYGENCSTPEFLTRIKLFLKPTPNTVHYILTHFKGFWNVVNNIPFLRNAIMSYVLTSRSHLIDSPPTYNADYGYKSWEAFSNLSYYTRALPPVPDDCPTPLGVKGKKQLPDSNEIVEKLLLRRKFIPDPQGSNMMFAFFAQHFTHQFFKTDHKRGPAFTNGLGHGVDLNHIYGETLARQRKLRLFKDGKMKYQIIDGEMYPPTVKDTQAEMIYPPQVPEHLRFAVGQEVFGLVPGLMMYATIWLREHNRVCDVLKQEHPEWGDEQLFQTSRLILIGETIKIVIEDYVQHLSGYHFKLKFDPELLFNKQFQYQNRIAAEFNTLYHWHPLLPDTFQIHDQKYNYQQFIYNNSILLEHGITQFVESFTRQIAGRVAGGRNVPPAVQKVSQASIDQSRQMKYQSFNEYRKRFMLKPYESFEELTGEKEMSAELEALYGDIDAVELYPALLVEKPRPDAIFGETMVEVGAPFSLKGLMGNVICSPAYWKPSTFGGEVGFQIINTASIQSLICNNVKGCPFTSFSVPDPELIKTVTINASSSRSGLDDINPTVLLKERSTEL
# [2] = target: Prostaglandin G/H synthase 1 (Homo sapiens, UniProt P23219); assay: Inhibition of COX1 in human whole blood assessed as TxB2 production after 1 hr; format: tissue-based
# Sequence of Prostaglandin G/H synthase 1 (P23219 whole entry): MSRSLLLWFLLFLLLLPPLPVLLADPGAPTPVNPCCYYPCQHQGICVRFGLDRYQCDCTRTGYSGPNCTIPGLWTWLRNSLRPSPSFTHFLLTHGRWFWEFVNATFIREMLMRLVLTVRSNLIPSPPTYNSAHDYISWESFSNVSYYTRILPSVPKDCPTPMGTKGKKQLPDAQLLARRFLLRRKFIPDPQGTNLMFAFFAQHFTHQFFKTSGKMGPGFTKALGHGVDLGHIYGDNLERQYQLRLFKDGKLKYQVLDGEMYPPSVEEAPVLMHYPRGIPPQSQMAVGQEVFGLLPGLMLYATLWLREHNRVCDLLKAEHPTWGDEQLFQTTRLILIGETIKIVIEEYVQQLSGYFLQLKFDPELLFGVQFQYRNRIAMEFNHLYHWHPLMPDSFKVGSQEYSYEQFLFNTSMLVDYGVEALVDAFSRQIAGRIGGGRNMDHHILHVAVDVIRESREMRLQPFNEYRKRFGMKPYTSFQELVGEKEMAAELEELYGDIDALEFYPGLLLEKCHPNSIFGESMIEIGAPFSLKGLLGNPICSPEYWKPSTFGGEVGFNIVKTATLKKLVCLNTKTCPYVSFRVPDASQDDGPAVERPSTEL
# [3] = organism: Rattus norvegicus; assay: Vasodilation of phenylephrine-induced contraction in Wistar rat aorta in the presence of ODQ; format: functional
# Outline: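 Rat aortic strips (male Wistar, 180-200 g) were equilibrated 120 min. 1 μM ODQ (sGC inhibitor) was added to the bath 5 min before contraction with 1 μM L-phenylephrine. At plateau, cumulative vasodilator concentrations were added. Isometric relaxation was recorded and given as EC50 ± SE (μM).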
# [4] = Stability in human whole blood at 100 uM after 24 hrs; format: ADME, tissue-based; conditions: read-out: Stability
# Outline: (§1)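 Compound incubated at 37 ± 0.5 °C in human serum or human whole blood. Aliquots taken at set times were diluted 1:2 with acetonitrile containing 0.1% TFA to deproteinize, then sonicated, vortexed, centrifuged 15 min at 2150 × g and filtered.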
# [5] = Stability in human serum at 100 uM after 24 hrs; format: ADME, cell-free; conditions: read-out: Stability
# Outline: as §1
# [6] = organism: Rattus norvegicus; assay: Vasodilation of phenylephrine-induced contraction in Wistar rat aorta; format: functional
# Outline: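 Thoracic aortic strips from male Wistar rats (180-200 g) were equilibrated 120 min and precontracted with 1 μM L-phenylephrine. At plateau, cumulative concentrations of vasodilator were added, with DMSO as vehicle. Relaxation was recorded isometrically and reported as EC50 ± SE (μM).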
# [7] = organism: Rattus norvegicus; assay: Vasodilation of phenylephrine-induced contraction in Wistar rat aorta in the presence of HbO2; format: functional
Compound,pIC50 [1],pIC50 [2],pEC50 [3],"remaining at 24 h, 100 µM [4]","remaining at 24 h, 100 µM [5]",pEC50 [6],pEC50 [7]
COc1ccc(-c2c(Cl)ncn2-c2ccc(S(C)(=O)=O)cc2)cc1F,7.05,5.24,4.62,,,,
NS(=O)(=O)c1ccc(-n2cnc(Cl)c2-c2ccc(OCCO)c(F)c2)cc1,4.70,< 4.00,,,,,
CS(=O)(=O)c1ccc(-n2cnc(Cl)c2-c2ccc(OCC(CO[N+](=O)[O-])O[N+](=O)[O-])c(F)c2)cc1 (centres undefined),4.12,< 4.00,< 4.00,43.6%,> 97%,,7.21
COc1ccc(-c2c(Cl)ncn2-c2ccc(S(N)(=O)=O)cc2)cc1F [CIMICOXIB],,5.72,4.60,,,,
O=[N+]([O-])O[C@H]1CO[C@H]2[C@@H]1OC[C@H]2O[N+](=O)[O-] [ISOSORBIDE DINITRATE],,,< 4.00,,,5.33,4.26

# Second part, led by results:
pIC50 [1],pIC50 [2],pEC50 [3],"remaining at 24 h, 100 µM [4]","remaining at 24 h, 100 µM [5]",pEC50 [6],Compound,pEC50 [7]
< 4.00,< 4.00,,,,,CS(=O)(=O)c1ccc(-n2cnc(Cl)c2-c2ccc(OCCCO)c(F)c2)cc1,
4.25,< 4.00,,,,,CS(=O)(=O)c1ccc(-n2cnc(Cl)c2-c2ccc(OCCO)c(F)c2)cc1,
,< 4.00,4.92,58.8%,> 98%,7.29,NS(=O)(=O)c1ccc(-n2cnc(Cl)c2-c2ccc(OCCO[N+](=O)[O-])c(F)c2)cc1,
,< 4.00,5.19,53.3%,> 98%,7.68,CS(=O)(=O)c1ccc(-n2cnc(Cl)c2-c2ccc(OCCO[N+](=O)[O-])c(F)c2)cc1,
4.85,< 4.00,5.20,60.6%,> 98%,7.11,CS(=O)(=O)c1ccc(-n2cnc(Cl)c2-c2ccc(OCCCO[N+](=O)[O-])c(F)c2)cc1,
4.80,< 4.00,4.74,64.1%,> 98%,7.00,NS(=O)(=O)c1ccc(-n2cnc(Cl)c2-c2ccc(OCCCO[N+](=O)[O-])c(F)c2)cc1,
< 4.00,< 4.00,,,,,NS(=O)(=O)c1ccc(-n2cnc(Cl)c2-c2ccc(OCCCO)c(F)c2)cc1,
